ChEMBL document CHEMBL2062515, “Synthesis and evaluation of novel radioligands for positron emission tomography imaging of metabotropic glutamate receptor subtype 1 (mGluR1) in rodent brain” (J Med Chem, 2012)
The source made the active and inactive calls. The calls are words filed in the database; no cut-off is given here.

Assays:
[1] = biological target: Metabotropic glutamate receptor 1 (Rattus norvegicus) (UniProt P23385); assay: Binding affinity to mGluR1 in Sprague-Dawley rat thalamus after 30 mins by autoradiography in presence of JNJ16259685; details: tested as the 11C-labelled form
Sequence of Metabotropic glutamate receptor 1 (Rattus norvegicus) (P23385 19-1199 limits assumed): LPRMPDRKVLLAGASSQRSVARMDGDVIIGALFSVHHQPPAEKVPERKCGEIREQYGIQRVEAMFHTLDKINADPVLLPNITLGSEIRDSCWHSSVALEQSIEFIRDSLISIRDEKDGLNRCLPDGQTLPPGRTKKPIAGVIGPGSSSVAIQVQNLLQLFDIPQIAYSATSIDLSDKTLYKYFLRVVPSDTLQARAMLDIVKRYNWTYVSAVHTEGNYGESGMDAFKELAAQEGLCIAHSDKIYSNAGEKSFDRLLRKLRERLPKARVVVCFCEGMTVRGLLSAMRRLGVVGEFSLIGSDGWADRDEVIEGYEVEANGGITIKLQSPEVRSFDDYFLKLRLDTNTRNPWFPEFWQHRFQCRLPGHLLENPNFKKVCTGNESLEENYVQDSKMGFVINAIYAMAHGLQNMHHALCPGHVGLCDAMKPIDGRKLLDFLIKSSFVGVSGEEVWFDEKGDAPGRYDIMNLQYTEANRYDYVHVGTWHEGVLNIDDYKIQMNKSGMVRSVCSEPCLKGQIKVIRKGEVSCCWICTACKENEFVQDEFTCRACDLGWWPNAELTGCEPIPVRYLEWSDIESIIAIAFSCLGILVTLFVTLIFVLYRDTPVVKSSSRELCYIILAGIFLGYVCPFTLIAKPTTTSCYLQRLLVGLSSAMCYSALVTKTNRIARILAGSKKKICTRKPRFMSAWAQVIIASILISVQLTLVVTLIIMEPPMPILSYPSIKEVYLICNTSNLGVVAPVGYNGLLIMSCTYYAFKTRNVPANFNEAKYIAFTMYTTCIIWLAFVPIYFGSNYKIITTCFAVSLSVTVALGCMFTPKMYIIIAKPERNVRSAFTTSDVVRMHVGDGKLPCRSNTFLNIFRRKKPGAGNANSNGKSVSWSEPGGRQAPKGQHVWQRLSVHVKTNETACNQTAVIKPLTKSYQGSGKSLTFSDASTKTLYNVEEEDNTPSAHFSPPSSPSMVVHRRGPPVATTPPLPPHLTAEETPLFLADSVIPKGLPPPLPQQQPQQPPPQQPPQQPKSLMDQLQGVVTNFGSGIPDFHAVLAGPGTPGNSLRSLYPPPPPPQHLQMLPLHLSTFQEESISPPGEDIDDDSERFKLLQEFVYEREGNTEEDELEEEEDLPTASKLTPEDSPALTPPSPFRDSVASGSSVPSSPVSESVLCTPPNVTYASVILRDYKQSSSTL

[2] = biological target: Metabotropic glutamate receptor 1 (Rattus norvegicus) (UniProt P23385); assay: Binding affinity to mGluR1 in Sprague-Dawley rat striatum after 30 mins by autoradiography in presence of JNJ16259685; details: tested as the 11C-labelled form
[3] = biological target: Metabotropic glutamate receptor 1 (Rattus norvegicus) (UniProt P23385); assay: Binding affinity to mGluR1 in Sprague-Dawley rat cerebellum at 0.4 MBq after 30 mins by autoradiography
[4] = biological target: Metabotropic glutamate receptor 1 (Rattus norvegicus) (UniProt P23385); assay: Binding affinity to mGluR1 in Sprague-Dawley rat thalamus at 0.4 MBq after 30 mins by autoradiography
In short: (§1)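 Sections were 20 μm rat brain slices, preincubated 20 min at room temperature in 50 mM Tris-HCl pH 7.4 containing 1.2 mM MgCl₂ and 2 mM CaCl₂. Incubation was 30 min at room temperature with an ¹⁸F radioligand at 0.4 MBq (5 pM or 4 pM), with or without JNJ-16259685 (1 μM). Sections were washed 3 × 5 min in cold buffer, rinsed in cold distilled water and air-dried cold.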

[5] = biological target: Metabotropic glutamate receptor 1 (Rattus norvegicus) (UniProt P23385); assay: Binding affinity to mGluR1 in Sprague-Dawley rat cerebellum at 9.2 MBq after 30 mins by autoradiography; details: 9.2 M, tested as the 11C-labelled form
In short: (§2)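 Rat brain sections (20 μm) were preincubated 20 min at room temperature in 50 mM Tris-HCl pH 7.4 with 1.2 mM MgCl₂ and 2 mM CaCl₂. They were then incubated 30 min at room temperature in fresh buffer with the ¹¹C radioligand (9.2 MBq, 0.5 nM), with or without JNJ-16259685 (1 μM) to define specific binding. Sections were washed 3 × 5 min in cold buffer, dipped in cold water and dried with cold air.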

[6] = biological target: Metabotropic glutamate receptor 1 (Rattus norvegicus) (UniProt P23385); assay: Binding affinity to mGluR1 in Sprague-Dawley rat striatum at 0.4 MBq after 30 mins by autoradiography
In short: as §1

[7] = biological target: Metabotropic glutamate receptor 1 (Rattus norvegicus) (UniProt P23385); assay: Binding affinity to mGluR1 in Sprague-Dawley rat cerebellum at 9.2 MBq after 30 mins by autoradiography relative to control in presence of JNJ16259685; details: 9.2 M, tested as the 11C-labelled form
In short: as §2

[8] = biological target: Metabotropic glutamate receptor 1 (Rattus norvegicus) (UniProt P23385); assay: Binding affinity to mGluR1 in Sprague-Dawley rat brain stem after 30 mins by autoradiography in presence of JNJ16259685; details: tested as the 11C-labelled form
[9] = biological target: Metabotropic glutamate receptor 1 (Rattus norvegicus) (UniProt P23385); assay: Binding affinity to mGluR1 in Sprague-Dawley rat brain stem at 0.4 MBq after 30 mins by autoradiography; assay type: tissue-based
[10] = biological target: Metabotropic glutamate receptor 1 (Rattus norvegicus, UniProt P23385); assay: Displacement of 4-[18F]fluoro-N-[4-(6-(isopropylamino)pyrimidin-4-yl)-1,3-thiazol-2-yl]-N-methylbenzamide from mGluR1 in Sprague-Dawley rat brain homogenates after 1 hr; assay type: tissue-based
Sequence of Metabotropic glutamate receptor 1 (P23385 whole entry): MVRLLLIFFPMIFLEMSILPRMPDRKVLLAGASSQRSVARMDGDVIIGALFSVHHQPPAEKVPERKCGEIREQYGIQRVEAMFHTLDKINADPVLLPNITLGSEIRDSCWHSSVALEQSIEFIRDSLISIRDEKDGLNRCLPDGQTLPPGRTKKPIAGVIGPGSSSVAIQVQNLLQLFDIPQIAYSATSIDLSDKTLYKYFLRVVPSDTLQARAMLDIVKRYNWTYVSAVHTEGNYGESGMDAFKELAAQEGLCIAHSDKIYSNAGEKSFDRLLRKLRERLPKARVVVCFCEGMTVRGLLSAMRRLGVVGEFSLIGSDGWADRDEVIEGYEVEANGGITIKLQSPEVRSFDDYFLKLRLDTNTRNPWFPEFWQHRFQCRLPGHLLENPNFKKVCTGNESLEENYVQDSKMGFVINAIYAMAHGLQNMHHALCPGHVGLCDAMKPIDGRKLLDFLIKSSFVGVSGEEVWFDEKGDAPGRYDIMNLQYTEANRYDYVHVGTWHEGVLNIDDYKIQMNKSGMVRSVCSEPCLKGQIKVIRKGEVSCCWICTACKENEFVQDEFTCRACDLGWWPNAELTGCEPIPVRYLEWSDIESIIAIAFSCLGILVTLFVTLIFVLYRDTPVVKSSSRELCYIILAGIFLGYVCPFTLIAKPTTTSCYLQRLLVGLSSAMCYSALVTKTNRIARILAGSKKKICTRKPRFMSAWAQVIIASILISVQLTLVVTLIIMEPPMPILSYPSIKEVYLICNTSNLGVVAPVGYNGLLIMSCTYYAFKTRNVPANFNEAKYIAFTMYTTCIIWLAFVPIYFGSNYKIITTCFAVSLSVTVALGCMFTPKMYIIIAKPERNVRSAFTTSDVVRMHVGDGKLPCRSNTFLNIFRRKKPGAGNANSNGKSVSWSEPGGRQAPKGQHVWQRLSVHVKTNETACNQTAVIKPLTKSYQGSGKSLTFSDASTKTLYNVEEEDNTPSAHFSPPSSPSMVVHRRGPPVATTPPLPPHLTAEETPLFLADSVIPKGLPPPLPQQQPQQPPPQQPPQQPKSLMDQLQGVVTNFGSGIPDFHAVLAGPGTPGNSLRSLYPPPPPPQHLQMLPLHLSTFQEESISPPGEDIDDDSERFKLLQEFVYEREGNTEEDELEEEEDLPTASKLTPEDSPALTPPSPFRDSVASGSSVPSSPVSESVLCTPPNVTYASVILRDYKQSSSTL
In short: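 Rat whole-brain homogenate (washed pellets in 50 mM Tris-HCl pH 7.4, 120 mM NaCl; diluted to 100 mg/mL in Tris-HCl with NaCl, KCl, MgCl₂, CaCl₂) incubated 1 h, room temperature with [¹⁸F]-ligand (3 nM in PBS) and competitor […] in 0.1% DMSO. Filtration on PEI-treated GF/C, gamma counting; Kd by Scatchard; IC50/Ki by nonlinear regression; duplicate, mean SE.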

[11] = biological target: Metabotropic glutamate receptor 1 (Rattus norvegicus) (UniProt P23385); assay: Binding affinity to mGluR1 in Sprague-Dawley rat brain stem at 9.2 MBq after 30 mins by autoradiography; assay type: tissue-based; details: 9.2 M, tested as the 11C-labelled form
In short: as §2

[12] = biological target: Metabotropic glutamate receptor 1 (Rattus norvegicus) (UniProt P23385); assay: Binding affinity to mGluR1 in Sprague-Dawley rat striatum at 9.2 MBq after 30 mins by autoradiography relative to control in presence of JNJ16259685; details: 9.2 M, tested as the 11C-labelled form
In short: as §2

[13] = biological target: Metabotropic glutamate receptor 5 (Rattus norvegicus, UniProt P31424); assay: Displacement of [11C]-ABP688 from mGluR5 in Sprague-Dawley rat brain homogenates after 1 hr by gamma counting; assay type: tissue-based
Sequence of Metabotropic glutamate receptor 5 (P31424 whole entry): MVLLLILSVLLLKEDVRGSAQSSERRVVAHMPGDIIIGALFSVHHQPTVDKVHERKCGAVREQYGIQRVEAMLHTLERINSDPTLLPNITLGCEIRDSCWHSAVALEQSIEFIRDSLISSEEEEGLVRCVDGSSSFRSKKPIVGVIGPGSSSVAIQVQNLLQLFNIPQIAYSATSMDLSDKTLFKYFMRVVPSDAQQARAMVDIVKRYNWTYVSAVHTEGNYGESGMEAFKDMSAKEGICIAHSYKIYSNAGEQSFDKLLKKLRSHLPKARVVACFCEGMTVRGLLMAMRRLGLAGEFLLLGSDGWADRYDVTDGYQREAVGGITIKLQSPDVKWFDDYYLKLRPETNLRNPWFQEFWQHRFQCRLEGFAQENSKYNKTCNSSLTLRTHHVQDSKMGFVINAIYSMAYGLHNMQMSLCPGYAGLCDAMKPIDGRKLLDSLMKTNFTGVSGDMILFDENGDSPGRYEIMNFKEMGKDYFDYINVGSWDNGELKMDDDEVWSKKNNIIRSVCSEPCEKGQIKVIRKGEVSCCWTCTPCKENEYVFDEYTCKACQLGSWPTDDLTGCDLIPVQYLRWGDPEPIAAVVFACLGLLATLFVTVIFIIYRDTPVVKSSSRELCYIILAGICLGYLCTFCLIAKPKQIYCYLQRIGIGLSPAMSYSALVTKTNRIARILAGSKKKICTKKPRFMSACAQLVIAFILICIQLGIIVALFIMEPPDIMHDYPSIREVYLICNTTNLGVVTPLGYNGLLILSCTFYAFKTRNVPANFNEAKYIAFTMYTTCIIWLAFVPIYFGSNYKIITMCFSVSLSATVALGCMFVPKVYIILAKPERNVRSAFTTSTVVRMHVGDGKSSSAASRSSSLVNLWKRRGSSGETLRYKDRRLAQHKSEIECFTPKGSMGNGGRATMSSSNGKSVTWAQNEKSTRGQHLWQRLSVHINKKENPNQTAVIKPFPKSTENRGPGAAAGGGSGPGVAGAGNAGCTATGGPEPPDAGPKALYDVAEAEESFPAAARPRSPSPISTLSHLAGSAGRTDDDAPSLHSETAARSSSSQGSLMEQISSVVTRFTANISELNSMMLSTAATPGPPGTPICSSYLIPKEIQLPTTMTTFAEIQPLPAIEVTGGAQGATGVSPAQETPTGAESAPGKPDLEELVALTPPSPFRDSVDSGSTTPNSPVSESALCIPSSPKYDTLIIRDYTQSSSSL
In short: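 mGluR5 competition in same rat brain homogenate, run as mGluR1 assay but with [¹¹C]ABP688-type radioligand: 1 h room temperature incubation, filtration through PEI-treated glass fiber filters, gamma counting, nonlinear regression for IC50.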

[14] = biological target: Metabotropic glutamate receptor 1 (Rattus norvegicus) (UniProt P23385); assay: Binding affinity to mGluR1 in Sprague-Dawley rat brain stem at 9.2 MBq after 30 mins by autoradiography relative to control in presence of JNJ16259685; assay type: tissue-based; details: 9.2 M, tested as the 11C-labelled form
In short: as §2

[15] = Lipophilicity, log D of the compound in octanol-phosphate buffer at pH 7.4 by Shake flask method; assay type: physicochemical
In short: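 Radioligand shaken with n-octanol and 0.1 M sodium phosphate buffer pH 7.4 (3.0 g each), vortex 3 min room temperature, centrifuged 2330g 5 min; phases weighed and counted, octanol repartitioned until constant. LogD = log(cpm/g octanol / cpm/g buffer); triplicate.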

[16] = biological target: Metabotropic glutamate receptor 1 (Rattus norvegicus) (UniProt P23385); assay: Binding affinity to mGluR1 in Sprague-Dawley rat brain at 9.2 MBq after 30 mins by autoradiography relative to control in presence of JNJ16259685; assay type: tissue-based; details: 9.2 M, tested as the 11C-labelled form
In short: as §2

[17] = biological target: Metabotropic glutamate receptor 1 (Rattus norvegicus) (UniProt P23385); assay: Binding affinity to mGluR1 in Sprague-Dawley rat striatum at 9.2 MBq after 30 mins by autoradiography; details: 9.2 M, tested as the 11C-labelled form
In short: as §2

[18] = biological target: Metabotropic glutamate receptor 1 (Rattus norvegicus) (UniProt P23385); assay: Binding affinity to mGluR1 in Sprague-Dawley rat thalamus at 9.2 MBq after 30 mins by autoradiography; details: 9.2 M, tested as the 11C-labelled form
In short: as §2

[19] = biological target: Metabotropic glutamate receptor 1 (Rattus norvegicus) (UniProt P23385); assay: Binding affinity to mGluR1 in Sprague-Dawley rat thalamus at 9.2 MBq after 30 mins by autoradiography relative to control in presence of JNJ16259685; details: 9.2 M, tested as the 11C-labelled form
In short: as §2

[20] = biological target: Metabotropic glutamate receptor 1 (Rattus norvegicus) (UniProt P23385); assay: Binding affinity to mGluR1 in Sprague-Dawley rat cerebellum at 0.4 MBq after 30 mins by autoradiography in presence of JNJ16259685
[21] = biological target: Metabotropic glutamate receptor 1 (Rattus norvegicus) (UniProt P23385); assay: Binding affinity to mGluR1 in Sprague-Dawley rat thalamus at 0.4 MBq after 30 mins by autoradiography in presence of JNJ16259685; details: 0.4 M, tested as the 18F-labelled form
In short: as §1

[22] = biological target: Metabotropic glutamate receptor 1 (Rattus norvegicus) (UniProt P23385); assay: Binding affinity to mGluR1 in Sprague-Dawley rat striatum at 0.4 MBq after 30 mins by autoradiography in presence of JNJ16259685; details: 0.4 M, tested as the 18F-labelled form
In short: as §1

[23] = biological target: Metabotropic glutamate receptor 1 (Rattus norvegicus) (UniProt P23385); assay: Binding affinity to mGluR1 in Sprague-Dawley rat brain stem at 0.4 MBq after 30 mins by autoradiography in presence of JNJ16259685; assay type: tissue-based; details: 0.4 M, tested as the 18F-labelled form
In short: as §1

[24] = 9.2 M, in the assay text read “9.2 MBq” for “0.4 MBq”, tested as the 11C-labelled form
[25] = 0.4 M, tested as the 18F-labelled form

SMILES | IC50 [10] | Ki [10] | IC50 [13] | logD [15] | Activity [3, 25] | Activity [4, 25] | Activity [6, 25] | Activity [21] | Activity [22] | Activity [9, 25] | Activity [23] | Activity [20, 25] | also measured
COc1ccc(C(=O)N(C)c2nc(-c3cc(NC(C)C)ncn3)cs2)cc1 | 32.7 nM | 12.6 nM | > 10000 nM | 2.57 | – | – | – | – | – | – | – | – | Activity [1]: inactive; Activity [2]: inactive; Activity [3, 24]: Active; Activity [4, 24]: Active; Activity [5]: Active; Activity [6, 24]: Active; Activity [7]: 30%; Activity [8]: inactive; Activity [9, 24]: Active; Activity [11]: Active; Activity [12]: 30%; Activity [14]: 30%; Activity [16]: > 70%; Activity [17]: Active; Activity [18]: Active; Activity [19]: 30%; Activity [20, 24]: inactive
CC(C)Nc1cc(-c2csc(N(C)C(=O)c3ccc(OCCF)cc3)n2)ncn1 | 395 nM | 153 nM | > 10000 nM | 2.59 | Active | Active | Active | inactive | inactive | Active | inactive | inactive | –
CC(C)Nc1cc(-c2csc(N(C)C(=O)c3ccc(F)cc3)n2)ncn1 | 13.9 nM | 5.4 nM | > 10000 nM | 1.45 | – | – | – | – | – | – | – | – | –
CC(C)Nc1cc(-c2csc(N(C)C(=O)c3ccc(OCCCF)cc3)n2)ncn1 | > 10000 nM | > 5000 nM | > 10000 nM | 2.8 | Active | Active | Active | inactive | inactive | Active | inactive | inactive | –
